The EternaBench riboswitch data

Test system: MS2 coat protein
Experiment: apparent Kd, MS2 coat protein; higher = weaker binding; RNA-MaP array; FMN 200 µM where present
Procedure, shortened: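 Binding was read on Illumina sequencing-chip clusters where stalled E. coli RNA polymerase had transcribed each design. A titration of SNAP-549-labelled MS2 coat protein began at 0.7 or 1.5 nM and doubled to 3 µM, once without ligand and once with constant ligand, in 100 mM Tris-HCl pH 7.5, 80 mM KCl, 4 mM MgCl2, BSA, DTT, yeast tRNA and Tween-20. The apparent Kd is the median of filtered per-cluster binding-curve fits, based on green signal normalised to red-channel RNA signal and control-cluster median Fmax.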

[1] = designed as: OFF switch for flavin mononucleotide, no ligand
[2] = ligand present: flavin mononucleotide, designed as: OFF switch for flavin mononucleotide
[3] = designed as: ON switch for flavin mononucleotide, no ligand
[4] = ligand present: flavin mononucleotide, designed as: ON switch for flavin mononucleotide

Sequence	apparent Kd [1] [nM]	apparent Kd [2] [nM]	apparent Kd [3] [nM]	apparent Kd [4] [nM]
ACACAGGGAGGAUAUACAUGAGGAUCACCCAUGUAGAGUGGAUUGGGAUUGCUAUCAAGUAGAAGGCUUUAGUG	56.1	122		
GUGCAACAUGAGGAUCACCCAUGUCAGGAUAUGCGAAUUUCAUCAAAAGAUGAAAUUUGCAGAAGGGACUGCAC	19	22.8		
CUCAAACAUGAGGAUCACCCAUGUGUUGUCAUGGGAGGAUAUCUAAGUUCAUUGUAUUCGGGAGAAGGCCUAUGUC			503	46.5
AUAUUGUGAGGAUAUGAACUUAGUAUCGAAAGUUACUAAGUUCAGAAGGCACAUGAGGAUCACCCAUGUUUCUC	72.1	972		
AACGAGCAAGAUUAUUAUGAAUAAACAUGAGGAUCACCCAUGUAGGAUAUGCAGUGGAAUACACUGCAGAAGGACAAAAGCUCG	6.49	12.9		
GUCAGCUCGUGAGGAUAUACAACACUGCUUCGGCAGUGUAUUAAGAUCACAUGAGGAUCACCCAUGUAGAAGGCACGAGGUGAU	20.5	245		
CAGUACUGAGGAUAUACAUGAGGAUCACCCAUGUGUUCCAGCUAGGAAACUAGCAAUUGUAGAAGGCAGUACUG	59.2	428		
UUGGACGUCGUAGGAUAUGUAGGAUAUUCCUACAUGAGGAUCACCCAUGUUGACAUGGAAGAAGGACAGAAGUACGAUGUCCAU				5.6
GUUUCUAUAAGUUAUAAUUAACAGUCAGAAGGUGAUACUACGACAUGAGGAUCACCCAUGUAAUUCAAGGAUAUGAACUUAAUC			1120	539
UCGCCAGGUACAGGAUAUGUGGAUCAGUCAAGUAAUUUGCUGAACAUGAGGAUCACCCAUGUAUCACAGAAGGGUGCCUCAAAA			173	8.41
UUUAUAAAGGUAGGAUAUUGUAUUAUAAUUAAAUAAGAAGGAUCUCACAUGAGGAUCACCCAUGUAAGAGGAUCACCCAUGUAU	8.68	9.25		
ACAGUGCGAGGAUAUACAUGAGGAUCACCCAUGUGAGAGAAAUAAGUGAGGAAGAAAAGUAGAAGGCGCGUUGA	75.5	91.7		
GUAGUAUAAAGUUCAUAAUAUAGGAUAGAAGGUGAAAAUUUGACAUGAGGAUCACCCAUGUAAUUCAAGGAUAUGUAGUUACUC			128	96.5
UCGACCAGCGCCAGUCAAACAUGAGGAUCACCCAUGUACUCCAGAAGGCCGCCCAAGAACGGAGUGGAGGAUAUGGAGGUUCUC			43.2	36.7
GGAAAUCAUGUAGGAUAUGCAUGGCGAAGCUACGCAGAAGGACAUGAGGAUCACCCAUGUUAGAGCGUCCGAGAAAGGAUGCAA	43.2	250		
CCUCUACAUGAGGAUCACCCAUGUGAGGAUAUCUCGGAAAAGCCACUUAAGGUACUCCAGAGAAGGCACGUGUA	14.6	23.7		
AAGUCACGAAUAAUAAUAAGAUCUACAUGAGGAUCACCCAUGUAGGAUAUGCAGUGGAAUACACUGCAGAAGGACAUACGUGAC	14.1	16.7		
GCGAUAUUGUAAGGAUAUACUCUGUGAUGAAGAGUAGAAGGUACUUACAUGAGGAUCACCCAUGUUUAACGUGAUACUAAUCGC			541	210
UUAUUUAGUGUGAGGAUAUGCUGGUCCAUAGAUCAGCAGAAGGCACAUGAGGAUCACCCAUGUAAUAUAUUAAU	26.5	202		
UCCAUCGUAUGAGGAUAUGGAACUGAAACAGUUCCAGAAGGCAUGUCAAUAGACAUGAGGAUCACCCAUGUAUUAUCGAUGGAA			429	42.9
CCGGAGACGGGUAGCCUGACAUGAGGAUCACCCAUGUGAUCCAAGGAUAUGGAUCCUAAUUGGAUCCAGAAGGUGGUUGGCUAC			376	371
AAUAUAAAGAGCUGGUAAACUCAAACAUGAGGAUCACCCAUGUAGGAUAUCAGCACGAUAAGUGCUGAGAAGGACAUCCAGCUC	15.9	15.4		
CCACGUCAGAUUAACAUGAGGAUCACCCAUGUCUUUUGACAUGAGGAUAUGGAUCCUAAUUGGAUCCAGAAGGCAUGGACGUGG			963	96.9
AGCAGACGAGGAUAUAGAUGGAAUGACAUGAGGAUCACCCAUGUGAUCGAUCUAUUUGAUUUAGAAGGUGUCUGCU	12.5	15.1		
AAAACGGCACGUCCCGUGCCAACUACAGAAGGCCAACAUGAGGAUCACCCAUGUACAAACUAGAUGGAGGAUAUGUAGGUUCUA			6.19	4.24
CUUGAAUAAGUGAGGAUAUACUGUUAGUAAUGAUUGUAGAAGGUACAUGAGGAUCACCCAUGUUUAUUCAUAAU	18.2	18.3		
CAGUAGAUCCGAGGAUAUACAAUCCGGAAACGGUACAUGAGGAUCACCCAUGUAGAAGGCGGAUCUACAGGUACUAAAGUACCC	5.99	7.8		
GCAGGAUAAGUGAGGAUAUACCUCUGGAUACAGAGGUAGAAGGCACAUGAGGAUCACCCAUGUCUAUAACCUGC	15.5	22.4		

Sequence	apparent Kd [1] [nM]	apparent Kd [2] [nM]	apparent Kd [3] [nM]	apparent Kd [4] [nM]
UCGUGAAGGACAGGAUAUGGACAUGAGGAUCACCCAUGUACAUGGGAAUAUAUACUGCAUUUAUACUAGAAGGGUUACAUAAAU	12.8	11.2		
AACAUGAGGAUCACCCAUGUCCCACCAGAAGGCUGGCGGUCAUGGGAAAGGCCACGACAAAUAACAGAGGAUAUGGUGAAUGCA			168	33.2
CUCCGUGGCGAGAAGGACGGAAUUUAAGGUUCUGUAGGAUAUCGAAACAUGAGGAUCACCCAUGUAUUGAUCGGGUGCAGUGUG	26.9	32.2		
GCGUCAGAAUUAAUUGUGACAUACAGAAGGCAAAAGUUAAGAUCAGACAUGAGGAUCACCCAUGUUGAGGAUAUGUAGAGAAUC	10.4	8.72		
UUGGCGCGAUCCUUGGUCUCACAUGAGGAUCACCCAUGUAGAGAGGAUAUGCAUAGGGCCCAAUGGCAGAAGGCUCUACAUGAG	67.1	71.2		
CUGAGGUCAGGAUAUGCAUGGCGGGACUUGCGUCGUGGCGUGCAGAAGGGACAUGAGGAUCACCCAUGUGGAGC	86.7	249		
CUGGUUCUCGUAGGAUAUGUAGGAUAUGCCUACAUGAGGAUCACCCAUGUUCGCAUGGCAGAAGGACAGAAGGACGAUCACCAG			55.6	15.4
GGGUACAUCGGAGGAUAUCAUGUAAAUACAUGAGGAUCACCCAUGUCGAUGGAGACAUCGGAGAUUCAGAAGGCCGAUGUACCG			108	35.5
GUGAUCCCGGUUAGGAUAUUAGUGAUGUACACCUCUGAGAAGGGACAUGAGGAUCACCCAUGUCGCCUUGAAAC	17.7	22.6		
UAUGUUGUUGUGAGGAUAUACUUUGUUUGACCGUAGUAGAAGGCACAUGAGGAUCACCCAUGUAGAUUUUUGGU	9.74	13.6		
AGGACGGGUAAGAAGGCGUUCUCACAUGAGGAUCACCCAUGUCGAAGGAUGAGGAUAUUGGCCGAGGGUGGCGUUUUGUGACGA			30.9	9.35
CGUUUGGGAGGAUAUCCAAUAUAUGACAUGAGGAUCACCCAUGUUUCCACUCGUACCUCCGGAGAAGGCCCUGCGU	22.9	21		
AGUUAAUAUCGAGGAUAUGUCUAGACACAUGAGGAUCACCCAUGUAUGUGUAUAGAAGGCGAAAAUAACAGCAUGUUACAUGCA			37.4	19.9
UUAUGCUGAGAGAAGGUUCAAACUACAUAUUGCGCACAUGAGGAUCACCCAUGUUGGUGAAUAAGAAAGGAUAUUUUACUGUAU	63.2	43.1		
UGGUUGUGUGUCAGGAUAUGGUCUGGUGUUUCGGGCUAGAAGGGACAUGAGGAUCACCCAUGUGGCUGGUGCGC	149	186		
GGUGCGUAUGUGAGGAUAUGCUGGUCCUUGGCUCGGCAGAAGGCACAUGAGGAUCACCCAUGUGGUGUCGUACA	112	50.9		
UGUUGUAAUACAGGAUAUAUAUUAUUUUUAUUUAUAGAAGGGUAAUCACAUGAGGAUCACCCAUGUAUAUACGAGGAAGAAGAG			209	251
GGUGUAGGAGGAUAUACAUGAGGAUCACCCAUGUGGCCACGUUGUAAGAUGACAUUAUGUAGAAGGCUUAGUGG	90.4	89.8		
GCCAGUUAUGUAGGAUAUGCGCAGCGAGCCUGAGCAGAAGGACAUGAGGAUCACCCAUGUGUUGCGGUUUGAGUACUAAUCGCU	24.3	134		
AUACAUGAGGAUCACCCAUGUAAUUAAUUAACUUGUAAGAUCAAGGAUAUCAGCUCGAAUAGAGCUGAGAAGGUGAUCACAUGU			179	220
GUAUCAUAUGAGAAGGCGAUCAUGAAACAUGAUCGAGGAUAUCAUGAAAACAUGAGGAUCACCCAUGUAUGGGUAUUAAGGUAC			65.6	41.7
CUUUUGUGAGGAUAUCAGUAGUAAAAAAAUAAAAUUACUACUGAGAAGGCACAUGAGGAUCACCCAUGUUCCUC	30.7	237		
GCCGUAAGUGUGAGGAUAUACCUAUGGAAACAUAGGUAGAAGGCACAUGAGGAUCACCCAUGUUCUUAAUCGGC	134	329		
GUAGCAUACCGAGGAUAUUCAUACGGGAAACCGACAUGAGGAUCACCCAUGUGGCGAAAGCCUUGGGAGAAGGCGGAAUGCUAC			691	24.8
UUUAAUUUGUAGAAGGACGACUAUUAAUAUUUCGUAGGAUAUACUAUUUACAUGAGGAUCACCCAUGUUUAAAUGGAACAAUGU	8.35	12.4		
CAUAUCGUAAGAGGAUAUAUGAGUCCUACAUGAGGAUCACCCAUGUAGGUGAUCUAACGAGAUUAGUAGAAGGCUUACGAUAUG			16.2	7.62
AAAAAGGCAGGAUAUACAAAAAAGAGAAGAGAGGAGGAGGGACAUGAGGAUCACCCAUGUAGAAGGGCCAAAAA	31.5	37.4		
